Only some compounds are listed: those with a hit (about 2.3% of all), similar ones and a draw of the others.
ASAP1 inh: inhibitors of human ASAP1 ArfGAP activity, primary screen, biochemical, fluorescence polarization; Arf-GAP with SH3 domain, ANK repeat and PH domain-containing protein 1 (Homo sapiens), …; ASAP1-stimulated ARF1 GTP hydrolysis, GDP FP detection; 360,000 tested, 0.19% active; inhibition, % at 16.5 µM; in the data active means inhibition above about 25%;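 further: 0% = vehicle with enzyme and substrate and 100% = no enzyme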
Calb FLC: C. albicans growth inhibition with fluconazole, primary screen, CaCi-2 strain, Alamar Blue fluorescence; C. albicans CaCi-2 + fluconazole, 48 h; growth inhibition, % (test concentration not listed); 300,000 tested, 0.57% active;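 active means growth inhibition above about 58% in most replicates, limit read from the data, passing the limit was not always enough; inconclusive means exactly half the replicates above a set limit; inactive means most replicates below a set limit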;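 further: all wells also contain fluconazole at 8 µg/ml as a sub-toxic cotreatment; 0% = median of DMSO wells and 100% = median of geldanamycin control wells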
ARFGAP1 inhibitor: inhibitors of rat ARFGAP1 GAP activity, primary screen, biochemical, fluorescence polarization, GDP tracer; Arfgap1-stimulated ARF1 GTP hydrolysis, GDP FP detection; inhibition, % at 16.5 µM; ADP-ribosylation factor GTPase-activating protein 1 (Rattus norvegicus), Q62848; 360,000 tested, 0.26% active;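 active means inhibition above a per-plate limit, mean inhibition of low control wells plus 3 SD, cut at about 25% in these data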;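 further: 0% = DMSO wells with enzyme and 100% = wells lacking Arfgap1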
Target sequence (Q62848 1-136 limits assumed): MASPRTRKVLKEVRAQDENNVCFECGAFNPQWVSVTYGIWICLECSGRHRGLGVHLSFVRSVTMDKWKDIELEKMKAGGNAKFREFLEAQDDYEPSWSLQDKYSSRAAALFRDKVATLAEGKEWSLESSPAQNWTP
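Material – truncated rat Arfgap1 GAP domain · Buffer or medium – HEPES-based buffer, pH 7.5 · Reagent – human ARF1(Δ1-17)-GTP substrate · Dosing – 16.5 µM single point, 1.26% DMSO · Schedule – GTP hydrolysis reaction 2 h at 25 °C · Technique – GDP detection by fluorescence polarization · Benchmarks – No-Arfgap1 wells (100%) versus DMSO full-reaction wells (0%) · Repeats – single replicate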
sPLA2-III inh: human group III sPLA2 inhibitors, primary screen, biochemical, QFRET, BODIPY PC-A2 liposome substrate; QFRET BODIPY PC-A2 liposome hydrolysis, fluorescence; inhibition, % at 12.2 µM; 370,000 tested, 0.56% active;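 active means inhibition above mean plus 3 SD of compounds lying within the high and low control bounds, cut at about 19% in these data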;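 further: 0% = median of test compound wells and 100% = no enzyme DMSO wells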
Target sequence (Q9NZ20 whole entry, looked up): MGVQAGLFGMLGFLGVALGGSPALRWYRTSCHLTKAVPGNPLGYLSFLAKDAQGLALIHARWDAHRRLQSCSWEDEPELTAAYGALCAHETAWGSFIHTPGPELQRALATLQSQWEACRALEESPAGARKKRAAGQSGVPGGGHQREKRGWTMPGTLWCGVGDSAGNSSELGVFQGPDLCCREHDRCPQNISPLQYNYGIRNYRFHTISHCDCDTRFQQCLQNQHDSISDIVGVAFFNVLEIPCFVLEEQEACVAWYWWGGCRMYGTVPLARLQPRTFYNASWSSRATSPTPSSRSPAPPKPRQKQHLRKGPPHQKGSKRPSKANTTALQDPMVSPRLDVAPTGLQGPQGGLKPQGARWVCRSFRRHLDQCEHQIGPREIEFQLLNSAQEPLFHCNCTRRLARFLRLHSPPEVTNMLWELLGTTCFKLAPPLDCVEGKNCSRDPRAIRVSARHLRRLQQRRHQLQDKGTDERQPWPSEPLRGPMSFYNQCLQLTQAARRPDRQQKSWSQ
SKKanGAS inh: S. pyogenes SKKanGAS growth inhibitors in kanamycin, primary screen, streptokinase expression inhibitor project, SKKanGAS strain, BacTiter-Glo luminescence. 300,000 tested, 1.3% active. inhibition, % at 7.5 µM. 6 h;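 active means mean replicate score, as percent of positive control median, at least 50; inconclusive means mean below 50 but one replicate at or above 50; inactive means mean and every replicate below 50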;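 further: strain carries kanamycin resistance gene driven by streptokinase promoter and grows in 40 µg/ml kanamycin; loss of luminescence reflects streptokinase promoter inhibition or plain growth inhibition; 0% = median of DMSO wells and 100% = positive control at its reference dose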
hGIII sPLA2 conf: human group III sPLA2 inhibitors, confirmation, biochemical, QFRET, triplicate. shares compounds with sPLA2-III inh. 2,000 tested, 34% active. inhibition, % at 12.2 µM. AID 743280, 2014. recombinant hGIII-sPLA2, BODIPY PC-A2 QFRET fluorescence;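 active means mean inhibition across triplicates above the hit cutoff set in the earlier primary screen, cut at about 19% in these data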;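 further: 0% = enzyme with DMSO and 100% = DMSO wells lacking enzyme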
BODIPY interf: 535nm fluorescence optical interference, confirmation, artefact control for HGIII-sPLA2 inhibitor project, biochemical, QFRET. BODIPY FL product fluorescence interference. shares compounds with sPLA2-III inh. 2,000 tested, 8.5% active. inhibition, % at 12.2 µM;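 active means average inhibition above the solvent-only control mean plus 3 SD, cut at about 6% in these data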;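 further: 0% = DMSO with substrate plus product and 100% = DMSO with substrate alone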
535nm interf DR: 535nm fluorescence optical interference, dose response, artefact control for HGIII-sPLA2 inhibitor project, biochemical, QFRET; shares compounds with sPLA2-III inh; BODIPY FL product fluorescence interference, cell-free; IC50, µM; 240 tested, under 10 active;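 active means IC50 at or below 10 µM; inactive means IC50 above 10 µM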
* = called active by the depositor; ? = inconclusive; . = no result shown.

SMILES	ASAP1 inh	Calb FLC	ARFGAP1 inhibitor	sPLA2-III inh	SKKanGAS inh	hGIII sPLA2 conf	BODIPY interf	others
COc1ccc(NC(=O)c2cccc(OS(=O)(=O)N(C)C)c2)cc1	0.8	42.4	16.1	-5.4	3.3	.	.
COc1cnc(-c2ccccn2)nc1Oc1cccc(C(F)(F)F)c1	14.5	6.6	1.7	21.4*	37.6	7.5	-16.1
COc1ccccc1NC(=S)NNC(=O)c1nn(C)c(C)c1Cl	3.9	5.1	10.3	33.8*	-3.7	45.6*	1.2	535nm interf DR=>122
CC(=O)C1=C(C)NC(SCC(N)=O)=C(C#N)C1c1sccc1C (stereo unspecified)	1.6	1.2	-0.7	22.6*	3.5	7.4	-5.3
COC(=O)[C@]12C[C@H](CC(=O)NCC34CC5CC(CC(C5)C3)C4)C(=O)N(Cc3ccc4c(c3)OCO4)C1=C[C@H](C(C)C)O[C@@H]2C1CC1	.	.	.	-10.1	.	.	.
Cc1c(Cl)c(C(=O)NNC(=S)NCc2ccco2)nn1C	1.2	0.3	9.9	35.1*	-1.5	41.2*	-2.0	535nm interf DR=>122
CC(=O)N1c2ccccc2C(=O)NCC1C(=O)NC(C)(C)C (stereo unspecified)	.	.	.	8.7	.	.	.
O=c1cc(-c2ccccc2)[nH]n1-c1nc2ccccc2[nH]1	4.9	-1.7	4.2	19.4*	14.2	14.1	-0.9
CCCC(=O)Nc1c(-c2ccccc2)c(=O)c(C)nn1-c1ccccc1	6.5	0.2	-4.2	20.1*	-3.3	-2.6	-6.6
CC1(C)Cc2ccccc2-c2nnnn21	-5.9	-10.7	10.2	23.0*	-3.0	4.5	-3.5
Cn1c(-c2ccccn2)[n+](C)c2ccccc21	8.8	0.9	7.6	2.8	5.8	.	.
CCCCCCCCN1C(=O)[C@H](CC(=O)NCc2ccc(C)o2)C[C@@]2(C(=O)OCC)CCC=C12	-1.0	.	2.3	-16.0	.	.	.
CC(C)N1CCC(N2CCN(C/C=C/c3ccc(F)cc3)CC2CCO)CC1 (stereo unspecified)	8.1	-13.5	5.4	19.9*	-16.2	0.9	-9.0
O=S(=O)(NNc1ccc(Cl)nn1)c1ccc(F)cc1	-6.6	4.5	5.8	19.2*	-2.1	15.1	8.3*
Cc1c(C(=O)O)sc2ncn(C)c(=O)c12	-13.3	5.8	1.4	6.9	-1.4	.	.
CCc1ccc(Nc2nc(N)nc(CSc3nc4ccccc4s3)n2)cc1	3.8	1.2	-5.8	23.8*	19.2	-3.1	0.0
CNC(=S)NN=C(C)c1ccc(OC)cc1O	-1.1	.	-6.0	26.6*	.	31.2*	3.5	535nm interf DR=>122
COC(=O)[C@H](C(C)C)N1Cc2nnn(Cc3ccc(C)cc3)c2-c2cc(F)ccc2S1(=O)=O	.	.	.	-9.1	.	.	.
COCCNC(=S)N/N=C/c1ccc2c(c1)OCCO2	2.2	-2.8	10.8	1.0	-8.0	.	.
O=C(CCc1nnc(-c2ccccc2)o1)NC1CCCCC1	-6.3	5.8	2.6	19.3*	-7.1	5.6	-5.2
CCc1nc2c(OCCC3CCCCC3)cccn2c1N(C)C(=O)c1cccs1	-9.2	.	-1.0	5.9	.	.	.
CCOC(=O)N1CCC(=NNC(=O)c2cc3ccccc3cc2O)CC1	3.6	44.4	17.4	6.5	4.7	.	.
CC(C)(C)c1ccc(-c2nnc(SCC(=O)Nc3ccc4c(c3)OCCO4)n2-c2ccc(Cl)cc2)cc1	.	.	.	-1.7	.	.	.
CC(C)=CCc1c(O)ccc2c1OC(c1ccc(O)c(O)c1)CC2=O (stereo unspecified)	-6.8	-17.0	19.1	-18.8	4.1	.	.
O=C(C1CCCN(S(=O)(=O)c2cccc3ccccc23)C1)N1CCN(Cc2ccccc2)CC1 (stereo unspecified)	.	.	.	-9.4	.	.	.
SMILES	ASAP1 inh	Calb FLC	ARFGAP1 inhibitor	sPLA2-III inh	SKKanGAS inh	hGIII sPLA2 conf	BODIPY interf	others
CCS(=O)(=O)N1Cc2ccccc2CC1C(=O)Nc1ncc(C)s1 (stereo unspecified)	3.6	5.1	-1.2	-2.8	-4.1	.	.
N#C/C(=C/c1ccc(N2CCCCCC2)o1)c1cccc(F)c1	0.0	4.1	-10.9	-13.2	-3.8	.	.
Cc1cc(C)nc(N2CCC(C(=O)N(C)CCc3ccccn3)CC2)n1	.	.	.	7.7	.	.	.
O=C(COC(=O)/C=C/c1ccco1)NCc1ccco1	4.6	2.8	-3.2	3.2	-1.8	.	.
COc1nc(OC)nc(N2CCC(C(=O)NCc3ccccc3OC)CC2)n1	.	.	.	10.9	.	.	.
N#C/C(=C\c1ccc(N2CCOCC2)o1)c1ccccc1	-6.7	-21.5	3.3	-5.8	-6.1	.	.
Cc1ccc2ccc(C(Nc3ccccc3)c3ccccc3)c(O)c2n1 (stereo unspecified)	-1.3	.	1.5	4.8	.	.	.
COc1ccccc1C(=O)NC1CCCCN(Cc2ccc(Cl)cc2)C1=O (stereo unspecified)	.	.	.	-2.3	.	.	.
Cn1c(=O)c(C(=O)NNC(=O)c2ccccc2Br)c(O)c2ccccc21	-7.5	1.3	-5.1	29.8*	75.0*	1.6	3.8
Cc1ccc(C)c(NC(=S)N2C3CCCC2CC(NC(=O)C2CC2)C3)c1 (stereo unspecified)	5.4	-2.4	18.3	21.3*	-4.6	2.1	-1.1
CSc1cccc(NC(N)=S)c1	5.8	-9.8	-1.1	19.7*	2.2	18.1	-6.8
Cc1ccc(OCCCN2C(=O)C(=O)c3cccc(C)c32)cc1	2.1	1.7	-11.5	25.9*	-7.1	26.0*	-2.9
COCCNC(=O)/C(C#N)=C/c1c(N2CC(C)OC(C)C2)nc2ccccn2c1=O (stereo unspecified)	-8.7	-11.4	-0.8	20.7*	-3.7	2.8	-8.5
CC(C)NC(=S)NC(c1ccccc1)(c1ccccc1)c1ccccc1	-1.2	-8.0	5.6	21.6*	81.3*	29.0*	-12.5
O=C(NNC(=S)Nc1ccc(Br)cc1)c1ccccc1	-14.5	35.4	3.0	19.9*	6.9	21.7*	6.7*
COCCCN1C(=O)[C@H](CC(=O)NCC23CC4CC(CC(C4)C2)C3)[C@]2(C(=O)OC)CCCCC=C12	.	.	.	-3.7	.	.	.
COc1ccc(OC)c(NC(=O)c2cc(-c3cc(C)cc(C)c3O)n[nH]2)c1	4.7	-9.3	6.3	7.8	-0.7	.	.
Cc1nn(-c2ccccc2)c(C)c1/C=N/NC(=O)c1[nH][nH]c(=O)c1C	.	.	.	5.6	.	.	.

High-throughput results deposited in PubChem BioAssay by several laboratories.
